# Compound activity (PubChem)
# The list is not random: actives were taken first. Their share in the collection is about 2.8%.
# NPY-Y2 PAM-ag – potentiators or agonists of human neuropeptide Y receptor Y2; P49146; cells expressing NPY-Y2, potentiator/agonist read-out; activation, % at 3.6 µM; 220,000 compounds, 0.45% hits; AID 1359; in the data active = activation above about 27%;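 note: cells stimulated with NPY near EC25 plus isoproterenol at EC100; 0% = vehicle plus submaximal agonist and 100% = vehicle plus saturating agonist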
# NPY1 pot ag – potentiators or agonists of human neuropeptide Y receptor Y1; 220,000 compounds, 0.37% hits; NPY-Y1 expressing cells, potentiator/agonist activation; AID 1304; activation, % at 3.6 µM; in the data active = activation above about 33%, passing the limit was not always enough;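 note: cells stimulated with NPY at EC10 then isoproterenol at EC100; 0% = low agonist plus stimulus and 100% = saturating agonist plus stimulus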
# EP2 mod – modulates human prostaglandin E2 receptor EP2 signaling | 260,000 compounds, 0.83% hits | EP2-expressing cells, cAMP HTRF FRET, PGE2 co-stimulation | AID 940 | P43116 | induction, % at 25 µM;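 active = compounds whose cAMP rise, as percent of the full-agonist control response, exceeds 60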;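 note: rat C6 glioma line stably carrying human EP2 under a CMV promoter; the protocol text gives 20 µM as final concentration; 100% = response of wells given 1 µM PGE2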
# Target sequence (P43116 whole entry, looked up): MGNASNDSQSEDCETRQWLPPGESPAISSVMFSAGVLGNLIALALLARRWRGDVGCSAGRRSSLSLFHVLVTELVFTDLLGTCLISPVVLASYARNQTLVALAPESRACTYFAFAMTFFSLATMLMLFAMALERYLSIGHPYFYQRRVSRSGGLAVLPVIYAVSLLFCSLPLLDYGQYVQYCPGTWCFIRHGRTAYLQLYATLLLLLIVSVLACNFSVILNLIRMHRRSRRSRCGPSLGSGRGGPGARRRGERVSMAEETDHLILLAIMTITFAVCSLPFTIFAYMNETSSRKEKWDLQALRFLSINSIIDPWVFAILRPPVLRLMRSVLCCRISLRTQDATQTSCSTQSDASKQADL
# PGE2 EP2 inh – inhibitors of human EP2 prostaglandin E2 receptor; P43116; C6 glioma cells expressing human EP2, cAMP TR-FRET; cells stimulated with saturating PGE2; inhibition, % at 25 µM; 260,000 compounds, 0.52% hits;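 active = percent inhibition above 40 after rounding to a whole number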;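 note: rat C6 glioma host cells with rolipram phosphodiesterase inhibitor present; the protocol text gives 20 µM as final concentration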
# NPY Y2 blocker – blocks the human neuropeptide Y Y2 receptor | inhibition, % at 2.7 µM | 140,000 compounds, 0.99% hits | NPY-Y2 expressing cells, antagonist mode | P49146;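 note: 0% = vehicle with agonist challenge and 100% = reference antagonist with challenge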
# NPY Y1 blocker – blocks the human neuropeptide Y Y1 receptor. HEK293-CNG Y1 cells, membrane potential fluorescence; NPY at EC95, then isoproterenol. inhibition, % at 3.6 µM. 200,000 compounds, 1% hits;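 active = inhibition above the campaign mean inhibition of all tested compounds plus 3 SD, cut at about 20% in these data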;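 note: 0% = DMSO wells given NPY plus isoproterenol and 100% = isoproterenol alone without NPY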
#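 Test system – HEK293 Y1/CNG channel cell line · Also added – NPY agonist 25 nM, then isoproterenol 1 µM plus Ro 20-1724 25 µM · Compound dosing – one concentration, 3.6 µM, in 0.4% DMSO · Schedule – compound incubation 1 h at room temperature, readout 45 min post-stimulation · Technique – fluorescence, membrane potential probe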
# EP2 cAMP induct – EP2 receptor cAMP induction, counter-screens negative; shares compounds with EP2 mod; C6 glioma EP2 cells, cAMP HTRF induction; plus low (about EC15) PGE2 agonist; calls only at 20 µM (by protocol); AID 1080; 1,300 compounds, 47% hits;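 active = cAMP induction above 50% in the main assay while under 30% in all four parallel counter assays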;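 note: rat C6 glioma cells stably expressing human EP2 receptor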
# NPY-Y1 ant conf – confirmation of human neuropeptide Y receptor Y1 antagonists; inhibition, % at 3.6 µM; shares compounds with NPY Y1 blocker; HEK293-CNG NPY-Y1, membrane potential fluorescence, cAMP; NPY challenge against isoproterenol-raised cAMP; 1,200 compounds, 21% hits; AID 1254; in the data active = inhibition above about 20%;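 note: 0% = vehicle with agonist plus stimulus and 100% = stimulus alone without agonist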
# NPY-Y2 antag ct – antagonizes human NPY-Y2, counter-screen to NPY-Y1 antagonists. shares compounds with NPY Y1 blocker. HEK293 NPY-Y2 CNG membrane potential fluorescence, antagonism; cells given NPY, then isoproterenol. inhibition, % at 3.6 µM. 1,200 compounds, 28% hits. AID 1255;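 note: 0% = DMSO with agonist challenge and 100% = reference antagonist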
# Starred values were filed as active, the others as inactive; i = inactive; x = no result shown; + = active, no number. Cut-off read from the data, not from the text of the source, unless noted: active = inhibition above about 17%; inactive = the rest.
SMILES,NPY-Y2 PAM-ag,NPY1 pot ag,EP2 mod,PGE2 EP2 inh,NPY Y2 blocker,NPY Y1 blocker,EP2 cAMP induct,others
COCCCN1C(=O)C(=O)/C(=C(\O)c2cc(C)ccc2C)C1c1ccc(O)c(OC)c1 (centres undefined),x,x,11,13,x,x,x,
COc1cccc(N=c2oc3c(C)ncc(CO)c3cc2C(=O)Nc2ccccc2OC)c1,-15,-22,68*,x,4,0,i,
CC1(c2ccccc2)CC(C)(C)N(C(=O)C2CCCO2)c2ccccc21 (centres undefined),-5,-25,69*,-1,16,27*,+,NPY-Y1 ant conf=11;NPY-Y2 antag ct=8
CCc1cc(-c2[nH]ncc2-c2ccc3c(c2)OCO3)c(O)cc1O,10,16,28,x,1,20*,i,NPY-Y1 ant conf=21*;NPY-Y2 antag ct=0
Cc1cc2nc(SCCOC(=O)Nc3cccc(Cl)c3)nc(C)c2cc1C,-3,-21,-5,6,13,13,x,
CCOC(=O)Nc1nnc(-c2ccc(OC)cc2)s1,8,-11,-6,-5,3,7,x,
CC1CCCN(C(=O)CSc2cnc3ccccc3n2)C1 (centres undefined),-13,-16,68*,16,8,1,i,
Cc1cc(Sc2ccccc2)n2nnnc2n1,x,x,9,12,x,x,x,
N#C/C(=C\c1ccc(Cl)cc1)c1nc(-c2ccco2)cs1,-9,-8,38,1,6,-2,x,
CC(C)(C)c1ccc(O)c(CN(Cc2c(O)ccc3ccccc23)C2CCCCC2)c1,x,x,35,39,x,x,x,
Cc1ccc(-n2nc3c(=S)[nH]nc(C)c3c2C)cc1,-9,26,81*,x,2,0,i,
COc1ccc(-c2cc(-c3n[nH]c(=S)n3-c3cccc4ccccc34)[nH]n2)cc1,-28,-23,67*,4,x,55*,i,NPY-Y1 ant conf=85*;NPY-Y2 antag ct=101*
CC1CCN(c2nc3c(c(=O)[nH]2)CCN(Cc2ccc(OC(F)(F)F)cc2)C3)CC1,x,x,-19,7,x,x,x,
c1ccc(Cn2c(-c3ccccc3)nc3nc4ccccc4nc32)cc1,-11,-30,67*,11,17,6,+,
Cc1ccc(C)n1-c1sc2c(c1C#N)CCCC2,10,-28,63*,15,3,1,+,
O=C(Nc1ccc(N2CCN(C(=O)c3ccco3)CC2)cc1)c1ccc2c(c1)OCO2,2,12,3,9,2,-2,x,
Cc1onc(-c2ccccc2)c1C(=O)NCC#N,x,x,-16,8,x,x,x,
CCc1nc(C(N)=O)c2[nH]c(=O)n(-c3cccc(F)c3)c2n1,x,x,13,x,x,x,x,
CCOc1ccc(C2=Nn3c(nnc3-c3ccccc3OC)SC2)cc1,-31,-23,74*,7,6,26*,+,NPY-Y1 ant conf=7;NPY-Y2 antag ct=27*
O=C1N2c3ccccc3CCc3cccc(c32)C1(O)C(F)(F)F (centres undefined),15,-12,79*,10,2,2,i,
O=c1ccc(-c2ccc(F)cc2)nn1CC1CCN(S(=O)(=O)Cc2ccccc2)CC1,x,x,-39,x,x,x,x,
COc1ccc(NC(=O)Cn2c(=O)n(C(C)C)c3ncccc32)cc1OC,x,x,11,x,x,x,x,
CCn1c2ccc(F)cc2c2nc3ccccc3nc21,-16,-24,40,6,x,8,i,
O=c1[nH]c2cc3c(cc2cc1CN(C(=S)NC1CCCCC1)C1CCCC1)OCCO3,x,x,25,14,x,x,x,
CCOC(=O)C1=C(C)OC(N)=C(C#N)C1c1cc(C)sc1C (centres undefined),18,-7,53,-2,7,-5,i,
SMILES,NPY-Y2 PAM-ag,NPY1 pot ag,EP2 mod,PGE2 EP2 inh,NPY Y2 blocker,NPY Y1 blocker,EP2 cAMP induct,others
O=C(CSc1nnc(Cc2ccccc2)n1Cc1ccco1)NC12CC3CC(CC(C3)C1)C2,1,4,63*,-3,10,23*,i,NPY-Y1 ant conf=5;NPY-Y2 antag ct=4
Cc1cc(N/N=C\c2ccccc2)nc(-c2ccccc2O)n1,3,-22,7,15,3,3,x,
Cc1ccc(-c2nnc(N3CCC(C)CC3)c3ccccc23)cc1,-3,-3,74*,8,x,29*,i,NPY-Y1 ant conf=12;NPY-Y2 antag ct=7
Cc1cc(C)n(CC(C)C(=O)N2CCC3(CC2)NC(=O)c2cccnc2N3C)n1 (centres undefined),x,x,-19,x,x,x,x,
Cc1cccc2cc(CN(Cc3cccs3)C3(c4nnnn4C4CCCC4)CCCC3)c(=O)[nH]c12,9,-1,66*,13,2,-2,i,
CCc1cc2ccccc2nc1SCC(=O)Nc1cccc(NC(C)=O)c1,x,x,-8,7,x,x,x,
Cc1nn(Cc2c(Cl)cccc2Cl)c(C)c1C(=O)NCc1ccc(C)n1C,-15,9,75*,4,-1,7,i,
O=[N+]([O-])c1cccc(C(=Nc2ccccc2Cl)NO)c1,0,-11,-3,9,4,4,x,
Cn1c(/C=C/N(Cc2ccccc2)c2ccccc2)c([N+](=O)[O-])c(=O)n(C)c1=O,-1,8,68*,5,x,-7,+,
CCOC(=O)C1=CN(CC2CCCO2)C=C(C(=O)OCC)C1c1ccccc1C(F)(F)F (centres undefined),18,3,74*,5,x,7,i,
CCCCOc1c(Br)cc(/C=N/O)cc1OCC,-18,-16,66*,x,13,14,i,
COc1ccc(-c2cc(-c3ccccc3)nc(N3CCCC3)n2)cc1OC,-1,-10,64*,5,3,-1,i,
CCN1CCN(c2oc(COc3ccc(-c4ccccc4)cc3)nc2C#N)CC1,-33,-23,-29,8,10,9,x,
COCCn1c(SCC(=O)NCCc2ccccc2)nnc1-c1ccco1,-3,-1,67*,5,1,4,i,
CN(C)Cc1ccc(F)cc1Sc1ccc(Cl)cc1Cl,-21,-68,62*,3,11,22*,x,NPY-Y1 ant conf=11;NPY-Y2 antag ct=17
COCCNC(=O)Cn1nc2c(C)cc3ccc(OC)cc3n2c1=O,x,x,7,x,x,x,x,
O=C(c1ccc(C(F)(F)F)cc1)N1CCC(O)(c2ccccn2)CC1,x,x,-44,x,x,x,x,
Cc1cccc(OCC(O)Cn2c(C(C)C)nc3ccccc32)c1 (centres undefined),x,x,-13,13,x,x,x,
N#C/C(=C\c1cccnc1)c1ccc(Br)cc1,-29,-11,-2,12,x,x,x,
CCc1ccc(NC(=O)CSc2nnc(-c3ccncc3)n2C)cc1,x,x,14,12,x,x,x,
COc1nc2cc(C)ccc2cc1CN(CCCn1ccnc1)Cc1ccc(C)o1,x,x,-1,7,x,x,x,
Cc1ccc(CSc2nc3ccccc3cc2C=O)cc1,-3,2,71*,10,-2,23*,i,NPY-Y1 ant conf=1;NPY-Y2 antag ct=6
